Data taken from ChEMBL document CHEMBL2407075, “Sulphonamido-quinoxalines: search for anticancer agent” (Eur J Med Chem, 2013).

What was measured:
KM12 = assay: Growth inhibition of human KM12 cells at 10 uM after 48 hrs by sulforhodamine B assay; type: functional; details: KM12, 48 h, read-out: GI
Summary of the method: (§1)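 Single-dose screen at 10 µM across the NCI 60 panel. Cells in RPMI 1640 with 5% FBS and 2 mM L-glutamine, plated at 5000–40,000/well and preincubated 24 h at 37 °C, 5% CO2. Drug in DMSO, 48 h exposure. Fixed with TCA, stained with SRB, A515 read. Percent growth is taken relative to untreated control, and inhibition is 100 minus growth.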

T47D = assay: Growth inhibition of human T47D cells at 10 uM after 48 hrs by sulforhodamine B assay; type: functional; details: read-out: GI; summary of the method: as §1
HOP-62 = assay: Growth inhibition of human HOP62 cells at 10 uM after 48 hrs by sulforhodamine B assay; type: functional; details: HOP-62, 48 h, read-out: GI
Summary of the method: (§2)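 NCI-60 one-dose primary screen at a single 10 µM concentration. Cells in RPMI 1640 with 5% FBS, preincubated 24 h at 37 °C, 5% CO2. Drug exposure 48 h, then TCA fixation, SRB staining and absorbance at 515 nm. Percent growth calculated against time-zero and untreated control wells, then converted to percent growth inhibition.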

SK-OV-3 = assay: Growth inhibition of human SKOV3 cells at 10 uM after 48 hrs by sulforhodamine B assay; type: functional; details: SK-OV-3, 48 h, read-out: GI; summary of the method: as §1
[1] = Growth inhibition of human HCC2998 cells at 10 uM after 48 hrs by sulforhodamine B assay; type: functional; details: HCC 2998, 48 h, read-out: GI; summary of the method: as §2
NCI-H522 = assay: Growth inhibition of human NCI-H522 cells at 10 uM after 48 hrs by sulforhodamine B assay; type: functional; details: NCI-H522, 48 h, read-out: GI; summary of the method: as §1
SK-MEL-2 = assay: Growth inhibition of human SK-MEL-2 cells at 10 uM after 48 hrs by sulforhodamine B assay; type: functional; details: SK-MEL-2, 48 h, read-out: GI; summary of the method: as §1
SNB-19 = assay: Growth inhibition of human SNB19 cells at 10 uM after 48 hrs by sulforhodamine B assay; type: functional; details: SNB-19, 48 h, read-out: GI; summary of the method: as §1
SK-MEL-5 = assay: Growth inhibition of human SK-MEL-5 cells at 10 uM after 48 hrs by sulforhodamine B assay; type: functional; details: SK-MEL-5, 48 h, read-out: GI; summary of the method: as §1
IGROV-1 = assay: Growth inhibition of human IGROV1 cells at 10 uM after 48 hrs by sulforhodamine B assay; type: functional; details: IGROV-1, 48 h, read-out: GI; summary of the method: as §1
SW-620 = assay: Growth inhibition of human SW620 cells at 10 uM after 48 hrs by sulforhodamine B assay; type: functional; details: SW-620, 48 h, read-out: GI; summary of the method: as §1
SF-295 = assay: Growth inhibition of human SF295 cells at 10 uM after 48 hrs by sulforhodamine B assay; type: functional; details: SF-295, 48 h, read-out: GI; summary of the method: as §1
MDA-MB-231 = assay: Growth inhibition of human MDA-MB-231 cells at 10 uM after 48 hrs by sulforhodamine B assay; type: functional; details: MDA-MB-231, 48 h, read-out: GI; summary of the method: as §1
SF-539 = assay: Growth inhibition of human SF539 cells at 10 uM after 48 hrs by sulforhodamine B assay; type: functional; details: SF-539, 48 h, read-out: GI; summary of the method: as §1
[2] = Oral bioavailability in human; type: ADME, organism-based; details: in silico prediction
786-0 = assay: Growth inhibition of human 786-0 cells at 10 uM after 48 hrs by sulforhodamine B assay; type: functional; details: 786-0, 48 h, read-out: GI
Summary of the method: (§3)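 Single-dose NCI-60 prescreen at 10 µM for 48 h at 37 °C and 5% CO2, using cells grown in RPMI 1640 with 5% FBS and 2 mM glutamine. Protein was measured by SRB after TCA fixation: 10% final for adherent lines, 16% for suspension lines. Absorbance was read at 515 nm. Percent growth inhibition was obtained by subtracting percent growth from 100.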

RXF 393 = assay: Growth inhibition of human RXF393 cells at 10 uM after 48 hrs by sulforhodamine B assay; type: functional; details: RXF 393, 48 h, read-out: GI; summary of the method: as §1
NCI-H322M = assay: Growth inhibition of human NCI-H322M cells at 10 uM after 48 hrs by sulforhodamine B assay; type: functional; details: read-out: GI; summary of the method: as §1
[3] = Growth inhibition of human EKVX cells at 10 uM after 48 hrs by sulforhodamine B assay; type: functional; details: read-out: GI; summary of the method: as §2
A498 = assay: Growth inhibition of human A498 cells at 10 uM after 48 hrs by sulforhodamine B assay; type: functional; details: A498, 48 h, read-out: GI; summary of the method: as §3
CCRF-CEM = assay: Growth inhibition of human CCRF-CEM cells at 10 uM after 48 hrs by sulforhodamine B assay; type: functional; details: read-out: GI; summary of the method: as §3
M14 = assay: Growth inhibition of human M14 cells at 10 uM after 48 hrs by sulforhodamine B assay; type: functional; details: M14, 48 h, read-out: GI; summary of the method: as §1
HL-60(TB) = assay: Growth inhibition of human HL-60(TB) cells at 10 uM after 48 hrs by sulforhodamine B assay; type: functional; details: HL-60, 48 h, read-out: GI
Summary of the method: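 Single-dose NCI-60 primary screen at 10 µM, 48 h exposure, SRB read-out. Growth percentage of treated versus untreated cells was recorded and given as percent inhibition by subtraction.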

UACC-257 = assay: Growth inhibition of human UACC257 cells at 10 uM after 48 hrs by sulforhodamine B assay; type: functional; details: UACC-257, 48 h, read-out: GI; summary of the method: as §1
Malme-3M = assay: Growth inhibition of human MALME-3M cells at 10 uM after 48 hrs by sulforhodamine B assay; type: functional; details: read-out: GI; summary of the method: as §1
BT-549 = assay: Growth inhibition of human BT549 cells at 10 uM after 48 hrs by sulforhodamine B assay; type: functional; details: BT-549, 48 h, read-out: GI; summary of the method: as §3
SN12C = assay: Growth inhibition of human SN12C cells at 10 uM after 48 hrs by sulforhodamine B assay; type: functional; details: read-out: GI; summary of the method: as §1
MDA-MB-468 = assay: Growth inhibition of human MDA-MB-468 cells at 10 uM after 48 hrs by sulforhodamine B assay; type: functional; details: MDA-MB-468, 48 h, read-out: GI; summary of the method: as §1
OVCAR-4 = assay: Growth inhibition of human OVCAR4 cells at 10 uM after 48 hrs by sulforhodamine B assay; type: functional; details: OVCAR-4, 48 h, read-out: GI; summary of the method: as §1
A549 = assay: Growth inhibition of human A549/ATCC cells at 10 uM after 48 hrs by sulforhodamine B assay; type: functional; details: A549, 48 h, read-out: GI; summary of the method: as §3
MCF7 = assay: Growth inhibition of human MCF7 cells at 10 uM after 48 hrs by sulforhodamine B assay; type: functional; details: MCF7, 48 h, read-out: GI; summary of the method: as §1
MOLT-4 = assay: Growth inhibition of human MOLT4 cells at 10 uM after 48 hrs by sulforhodamine B assay; type: functional; details: MOLT-4, 48 h, read-out: GI; summary of the method: as §1
K562 = assay: Growth inhibition of human K562 cells at 10 uM after 48 hrs by sulforhodamine B assay; type: functional; details: K562, 48 h, read-out: GI; summary of the method: as §1
MDA-MB-435 = assay: Growth inhibition of human MDA-MB-435 cells at 10 uM after 48 hrs by sulforhodamine B assay; type: functional; details: MDA-MB-435, 48 h, read-out: GI; summary of the method: as §1

SMILES	inhibition of growth at 10 µM (KM12) [%]	inhibition of growth at 10 µM (T47D) [%]	inhibition of growth at 10 µM (HOP-62) [%]	inhibition of growth at 10 µM (SK-OV-3) [%]	inhibition of growth at 10 µM [1] [%]	inhibition of growth at 10 µM (NCI-H522) [%]	inhibition of growth at 10 µM (SK-MEL-2) [%]	inhibition of growth at 10 µM (SNB-19) [%]	inhibition of growth at 10 µM (SK-MEL-5) [%]	inhibition of growth at 10 µM (IGROV-1) [%]	inhibition of growth at 10 µM (SW-620) [%]	inhibition of growth at 10 µM (SF-295) [%]	inhibition of growth at 10 µM (MDA-MB-231) [%]	inhibition of growth at 10 µM (SF-539) [%]	bioavailability [2] [%]	inhibition of growth at 10 µM (786-0) [%]	inhibition of growth at 10 µM (RXF 393) [%]	inhibition of growth at 10 µM (NCI-H322M) [%]	inhibition of growth at 10 µM [3] [%]	inhibition of growth at 10 µM (A498) [%]	further results
COc1ccccc1NS(=O)(=O)c1ccc2nc(-c3ccccc3)c(-c3ccccc3)nc2c1	8.62	63.9	2.12	18.6	19.9	28.8	25	41.9	61.4	11.8	21.5	15.9	48.3	24.7	100	41.5	70.7	23.2	48.8	42.8	inhibition of growth at 10 µM (CCRF-CEM): 49.8%; inhibition of growth at 10 µM (M14): 26%; inhibition of growth at 10 µM (HL-60(TB)): 60.7%; inhibition of growth at 10 µM (UACC-257): 18.9%; inhibition of growth at 10 µM (Malme-3M): 1.87%; inhibition of growth at 10 µM (BT-549): 55.1%; inhibition of growth at 10 µM (SN12C): 32.6%; inhibition of growth at 10 µM (MDA-MB-468): 56.8%; inhibition of growth at 10 µM (OVCAR-4): 30%; inhibition of growth at 10 µM (A549): 36.5%; inhibition of growth at 10 µM (MCF7): 31.8%; inhibition of growth at 10 µM (MOLT-4): 56.9%; inhibition of growth at 10 µM (K562): 45.5%; inhibition of growth at 10 µM (MDA-MB-435): 22.5%
O=S(=O)(Nc1ccccn1)c1ccc2nc(-c3ccccc3)c(-c3ccccc3)nc2c1	61.5	81.1	22.8	44.9	60.6	65.6	39.3	43.6	-6.25	31.8	47.9	76.8	80.1	61.9	100	99.2	-40.4	59.4	80.8	70.2	inhibition of growth at 10 µM (CCRF-CEM): 70.7%; inhibition of growth at 10 µM (M14): 62.8%; inhibition of growth at 10 µM (HL-60(TB)): 80.7%; inhibition of growth at 10 µM (UACC-257): 42.5%; inhibition of growth at 10 µM (Malme-3M): 32.9%; inhibition of growth at 10 µM (BT-549): 80.2%; inhibition of growth at 10 µM (SN12C): 38.5%; inhibition of growth at 10 µM (MDA-MB-468): -4.67%; inhibition of growth at 10 µM (OVCAR-4): 40.1%; inhibition of growth at 10 µM (A549): 54.7%; inhibition of growth at 10 µM (MCF7): 65.9%; inhibition of growth at 10 µM (MOLT-4): 86.8%; inhibition of growth at 10 µM (K562): 64.4%; inhibition of growth at 10 µM (MDA-MB-435): 54.2%
NC(=S)NNS(=O)(=O)c1ccc2nc(-c3ccccc3)c(-c3ccccc3)nc2c1	15.9	42.6	38.7	5.98	8.92	13.7	7.94	14.8	39.1	8.83	3.72	8.92	17.6	21.7	81.4	2.34	29.2	2.92	23.7	26.8	inhibition of growth at 10 µM (CCRF-CEM): 35.8%; inhibition of growth at 10 µM (M14): 4.23%; inhibition of growth at 10 µM (HL-60(TB)): 40.6%; inhibition of growth at 10 µM (UACC-257): 8.83%; inhibition of growth at 10 µM (Malme-3M): 2.94%; inhibition of growth at 10 µM (BT-549): 1.83%; inhibition of growth at 10 µM (SN12C): 6.98%; inhibition of growth at 10 µM (MDA-MB-468): 30.8%; inhibition of growth at 10 µM (OVCAR-4): 16.5%; inhibition of growth at 10 µM (A549): 34.7%; inhibition of growth at 10 µM (MCF7): 18.9%; inhibition of growth at 10 µM (MOLT-4): 28.1%; inhibition of growth at 10 µM (K562): 34.8%; inhibition of growth at 10 µM (MDA-MB-435): 11.1%
CC(=S)NS(=O)(=O)c1ccc2nc(-c3ccccc3)c(-c3ccccc3)nc2c1	16.8	40.6	2.84	4.85	6.23	3.73	8.53	2.12	28.9	14.8	3.84	5.83	14.8	3.29	94.7	2.83	14.5	17.8	8.53	22.7	inhibition of growth at 10 µM (CCRF-CEM): 24.8%; inhibition of growth at 10 µM (M14): 2.85%; inhibition of growth at 10 µM (HL-60(TB)): 35.3%; inhibition of growth at 10 µM (UACC-257): 2.23%; inhibition of growth at 10 µM (Malme-3M): 2.85%; inhibition of growth at 10 µM (BT-549): 2.74%; inhibition of growth at 10 µM (SN12C): 2.83%; inhibition of growth at 10 µM (MDA-MB-468): 23.7%; inhibition of growth at 10 µM (OVCAR-4): 13.4%; inhibition of growth at 10 µM (A549): 7.74%; inhibition of growth at 10 µM (MCF7): 11.8%; inhibition of growth at 10 µM (MOLT-4): 20.5%; inhibition of growth at 10 µM (K562): 26.8%; inhibition of growth at 10 µM (MDA-MB-435): 4.73%
